{"source": "PubChem BioAssay AID493096", "about": "(Broad Institute, 2011)", "key": {"[1]": {"tested_on": "Vibrio harveyi BB721 quorum sensing luminescence, 9 h", "test": "Vibrio harveyi quorum sensing luminescence inhibitors, dose response, counter-screen for LuxS inhibitor project, strain BB721, dry powder, set 2 (AID 493096)", "in_short": "(§1)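 Material: Vibrio harveyi BB721, strain with quorum sensing constitutively on. Buffer or medium: AB medium. Schedule: compound exposure of 9 h at 30 °C.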"}, "[2]": {"test": "Vibrio harveyi quorum sensing luminescence inhibitors, dose response, counter-screen for LuxS inhibitor project, strain BB721, dry powder, set 2 (AID 493096)", "conditions": "Vibrio harveyi BB721 quorum sensing luminescence, 9 h; at 16 µM (top of the series)", "in_short": "as §1"}}, "note": "Values joined by “and” are separate entries in the source; they are usually repeats but may differ in a detail not shown here. Equal values may be shown once. Active and inactive are the calls of the source.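 The calls were made as follows: active = signal drops and an active concentration is fitted at or below ten times the top valid dose of that sample; inconclusive = flat fit between -70 and -30%, or poor fit quality; inactive = the rest.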"}
{"smiles": "Cc1cccc(NC(=O)c2ccc(Oc3ccccc3)cc2)n1", "values": [{"measurement": "AC50", "setting": "[1]", "result": 14.9, "unit": "µM"}]}
{"smiles": "CCc1ccc(C(=O)Nc2ccc(Br)cn2)cc1", "values": [{"measurement": "activity change, negative = inhibition", "setting": "[2]", "result": "-2.33% (inactive)"}]}
{"smiles": "CCc1ccc(S(=O)(=O)Nc2ccc(Br)cn2)cc1", "values": [{"measurement": "AC50", "setting": "[1]", "result": 14.8, "unit": "µM"}]}
{"smiles": "Cc1cccc(NS(=O)(=O)c2ccc(Oc3ccccc3)cc2)n1", "values": [{"measurement": "AC50", "setting": "[1]", "result": "11.1 µM and 15.4 µM"}]}
{"smiles": "O=C1C=C/C(=C/Br)O1", "values": [{"measurement": "AC50", "setting": "[1]", "result": 6.86, "unit": "µM"}]}
{"smiles": "COc1cc(NC(=O)CN2C(=O)NC(c3ccccc3)(c3ccccc3)C2=O)cc(OC)c1", "values": [{"measurement": "AC50", "setting": "[1]", "result": "0.769 µM and 1.14 µM"}]}
